Laboratory results published in publication PMC11362829 (RSC Advances, 2024).
≈ marks a conversion by molar mass, not a printed value.

What was measured:
[1] = target: T1, recombinant E. coli DXR enzyme (EcDXR) (Escherichia coli, UniProt P45568); assay: DXR enzyme inhibition assay; assay type: biochemical; conditions: for inhibition at 50 µM: read-out: % Inhibition at 50 μM, EcDXR, 50 μM; for inhibition at 100 µM: read-out: % Inhibition at 100 μM, in vitro EcDXR inhibition, 100 μM
T1 sequence (P45568 1-398): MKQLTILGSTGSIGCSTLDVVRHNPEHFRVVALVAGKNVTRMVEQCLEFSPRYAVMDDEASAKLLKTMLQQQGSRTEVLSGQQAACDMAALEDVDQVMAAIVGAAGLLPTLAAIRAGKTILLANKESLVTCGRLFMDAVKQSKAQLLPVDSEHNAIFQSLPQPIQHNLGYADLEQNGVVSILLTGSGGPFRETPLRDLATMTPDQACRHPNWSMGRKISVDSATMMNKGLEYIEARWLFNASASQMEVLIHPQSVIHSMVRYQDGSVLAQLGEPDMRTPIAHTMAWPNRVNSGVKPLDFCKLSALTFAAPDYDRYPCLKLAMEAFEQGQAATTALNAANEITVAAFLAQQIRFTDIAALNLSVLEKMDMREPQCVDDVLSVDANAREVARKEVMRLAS
How it was run: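 Recombinant E. coli DXR, assayed with a commercial kit following the vendor protocol. Test compound from a DMSO stock; final DMSO ~0.2% v/v or lower. Enzyme and compound pre-incubated with shaking for 10 minutes, then DXP added to start the reaction. NADPH consumption read kinetically at 340 nm. Inhibition taken at a single level or across five levels for IC50. IC50 from one representative experiment run in duplicate.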

[2] = Dilution of DMSO stock with the aqueous assay buffer; assay type: physicochemical; conditions: dilution for the 50 μM enzyme assay
[3] = test system: M. tuberculosis H37Rv mc^2 6206; assay: Screening against M. tuberculosis and MIC by Alamar Blue assay; assay type: cell-based; conditions: for MIC: Mycobacterium tuberculosis, H37RV, read-out: MIC against M. tuberculosis
E. coli = assay: Screening against ESKAPE pathogens: E. coli; assay type: cell-based
How it was run: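 E. coli grown in LB at 37 °C with shaking at 200 rpm to turbidity, then diluted to OD600 0.02. Test compound freshly dissolved in DMSO and added at one of two single levels. Growth judged visually after 24 h at 37 °C against DMSO-treated controls.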

**Q.** For `CC(NC(=O)c1ccc2ccccc2c1O)P(=O)(O)O` (stereo not drawn) [Compound 22c, (1-(1-Hydroxy-2-naphthamido)ethyl)phosphonic acid], which inhibition at 50 µM [1] is on record?
**A.** 84.2%

**Q.** Which inhibition at 50 µM [1] does the source give for `O=C(NCP(=O)(O)O)c1cccc(O)c1O` [Compound 21b, ((2,3-Dihydroxybenzamido)methyl)phosphonic acid] here?
**A.** 68.4%

**Q.** For `O=C(NCP(=O)(O)O)c1ccccc1O` [Compound 20b, ((2-hydroxybenzamido)methyl)phosphonic acid], which “Behaviour during dilution with the aqueous buffer” value (“Behaviour during dilution” below) [2] is on record?
**A.** precipitated during dilution

**Q.** For `O=C(NCP(=O)(O)O)c1ccc2ccccc2c1O` [Compound 22b, ((1-Hydroxy-2-naphthamido)methyl)phosphonic acid], which IC50 [1] is on record?
**A.** 0.29 µM

**Q.** What about the inhibition at 50 µM [1] of the same compound?
**A.** 76.3%

**Q.** And the “Effect on M. tuberculosis growth” value ([3]; 500 μM)?
**A.** inhibited M. tuberculosis growth

**Q.** What about the MIC [3] of the same compound?
**A.** > 250 µM

**Q.** What about the “Activity against E. coli” value (E. coli) of the same compound?
**A.** inactive against E. coli

**Q.** For `O=Cc1cccc(O)c1O` [Compound F9, 2,3-dihydroxy benzaldehyde], which inhibition at 100 µM [1] is on record?
**A.** 86.5%

**Q.** With `O=C(O)c1cccc(O)c1O` [Compound F2, 2,3-Dihydroxy benzoic acid] as the compound, how does the inhibition at 100 µM [1] read?
**A.** 93.3%

**Q.** Which inhibition at 50 µM [1] does the source give for `O=C(NCCc1ccccc1)c1ccc2ccccc2c1O` [Compound 25b, 1-Hydroxy-N-phenethyl-2-naphthamide] here?
**A.** 4.69%

**Q.** What does the source list for `O=C(NC(c1cccc2ccccc12)P(=O)(O)O)c1ccccc1O` (stereo not drawn) [Compound 20d, ((2-Hydroxybenzamido)(naphthalen-1-yl)methyl)phosphonic acid]?
**A.** IC50 [1]: 32.9 µM; folds less potent than 22d ([1]; EcDXR IC50 compared to 22d): ~8 fold; inhibition at 50 µM [1]: 81.3%; Effect on M. tuberculosis growth ([3]; 500 μM): inhibited M. tuberculosis growth; MIC [3]: > 250 µM

**Q.** Which inhibition at 50 µM [1] does the source give for `CC(NC(=O)c1cccc(O)c1O)P(=O)(O)O` (stereo not drawn) [Compound 21c, (1-(2,3-Dihydroxybenzamido)ethyl)phosphonic acid] here?
**A.** 60.1%

**Q.** Which inhibition at 100 µM [1] does the source give for `O=C(O)c1coc2ccccc2c1=O` [Compound F10, Chromone-3-carboxylic acid] here?
**A.** 100%

**Q.** What does the source list for `O=C(NC(c1ccccc1)P(=O)(O)O)c1coc2ccccc2c1=O` (stereo not drawn) [Compound 23a, ((4-Oxo-4H-chromene-3-carboxamido)(phenyl)methyl)phosphonic acid]?
**A.** IC50 [1]: 6.09 µM; inhibition at 50 µM [1]: 79.8%; Effect on M. tuberculosis growth ([3]; 200 μM): none of the tested compounds affected M. tuberculosis growth

**Q.** Which “% Inhibition at 50 μM” value ([1]; EcDXR, 50 μM) does the source give for `O=C(NCc1ccccc1)c1ccc2ccccc2c1O` [Compound 25a, N-Benzyl-1-hydroxy-2-naphthamide] here?
**A.** 30.4%

**Q.** What about the inhibition at 50 µM [1] of the same compound?
**A.** 30%

**Q.** With `O=C(NCCCc1ccccc1)c1ccc2ccccc2c1O` [Compound 25c, 1-Hydroxy-N-(3-phenylpropyl)-2-naphthamide] as the compound, how does the inhibition at 50 µM [1] read?
**A.** 31.3%

**Q.** Which results are given for `O=C(NC(c1ccccc1)P(=O)(O)O)c1ccccc1O` (stereo not drawn) [Compound 20a, ((2-Hydroxybenzamido)(phenyl)methyl)phosphonic acid]?
**A.** IC50 [1]: 33.2 µM; fold less potency than its counterpart 22a ([1]; EcDXR IC50 compared to 22a): ~2 fold; inhibition at 50 µM [1]: 94.6%; Effect on M. tuberculosis growth ([3]; 200 μM): none of the tested compounds affected M. tuberculosis growth

**Q.** Which “Behaviour during dilution” value [2] does the source give for `CC(NC(=O)c1ccccc1O)P(=O)(O)O` (stereo not drawn) [Compound 20c, (1-(2-Hydroxybenzamido)ethyl)phosphonic acid] here?
**A.** precipitated during dilution

**Q.** With `O=C(O)c1ccc2ccccc2c1O` [Compound F7, 1-Hydroxy-2-naphthoic acid] as the compound, how does the inhibition at 100 µM [1] read?
**A.** 100%

**Q.** What does the source list for `O=C(NC(c1ccccc1)P(=O)(O)O)c1ccc2ccccc2c1O` (stereo not drawn) [Compound 22a, ((1-Hydroxy-2-naphthamido)(phenyl)methyl)phosphonic acid]?
**A.** IC50 [1]: 16.9 µM; folds lower potency than 22b ([1]; EcDXR IC50 compared to 22b): ~57 fold; inhibition at 50 µM [1]: 70.9%; Effect on M. tuberculosis growth ([3]; 200 μM): none of the tested compounds affected M. tuberculosis growth

**Q.** Which inhibition at 100 µM [1] does the source give for `O=CN(O)CCCP(=O)(O)O` [FSM, Fosmidomycin, reference compound] here?
**A.** 100%

**Q.** For `O=C(NC(c1ccc(Cl)c(Cl)c1)P(=O)(O)O)c1ccccc1O` (stereo not drawn) [Compound 20e, ((3,4-Dichlorophenyl)(2-hydroxybenzamido)methyl)phosphonic acid], which “Effect on M. tuberculosis growth” value ([3]; 500 μM) is on record?
**A.** inhibited M. tuberculosis growth

**Q.** And the MIC [3]?
**A.** > 250 µM

**Q.** And the “Behaviour during dilution” value [2]?
**A.** precipitated during dilution

**Q.** With `O=C(NC(c1ccccc1)P(=O)(O)O)c1cccc(O)c1O` (stereo not drawn) [Compound 21a, ((2,3-Dihydroxybenzamido)(phenyl)methyl)phosphonic acid] as the compound, how does the inhibition at 50 µM [1] read?
**A.** 66.5%

**Q.** And the “Effect on M. tuberculosis growth” value ([3]; 200 μM)?
**A.** none of the tested compounds affected M. tuberculosis growth

**Q.** Which results are given for `O=C(NC(c1cccc2ccccc12)P(=O)(O)O)c1ccc2ccccc2c1O` (stereo not drawn) [Compound 22d, ((1-Hydroxy-2-naphthamido)(naphthalen-1-yl)methyl)phosphonic acid]?
**A.** IC50 [1]: 4.44 µM; fold improvement in IC50 value compared to 22a ([1]; EcDXR IC50 compared to 22a): ~4 fold; inhibition at 50 µM [1]: 73.7%; Effect on M. tuberculosis growth ([3]; 500 μM): inhibited M. tuberculosis growth; MIC [3]: 125 µM (≈ 50.9 µg/mL); Activity against E. coli (E. coli): inactive against E. coli

**Q.** With `O=C(NC(c1cccc2ccccc12)P(=O)(O)O)c1cccc(O)c1O` (stereo not drawn) [Compound 21d, ((2,3-Dihydroxybenzamido)(naphthalen-1-yl)methyl)phosphonic acid] as the compound, how does the inhibition at 50 µM [1] read?
**A.** 78.5%

**Q.** Which inhibition at 100 µM [1] does the source give for `O=C(O)c1ccccc1O` [Compound F12, Salicylic acid] here?
**A.** 87.4%
